In the library only some 1.9% were active in any assay of this set; here they are far more common.
NR2E3 ag-1: NR2E3 agonists in two-hybrid cells, primary screen, cell-based, luminescence, CHO-S, Gal4-NCOR/VP16-NR2E3 | inhibition of corepressor binding, % at 3.98 µM | Photoreceptor-specific nuclear receptor (Homo sapiens), Q9Y5X4 | AID 602229, 2012 | luciferase | hit rate 0.35% among 360,000;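 active = inhibition above the mean of all tested compounds plus 3 SD, cut at about 70% in these data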;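 also: 0% = DMSO with NR2E3 transfected cells and 100% = cells lacking NR2E3 construct; higher means lower luciferase signal from less NR2E3 corepressor binding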
Target sequence (Q9Y5X4 whole entry, looked up, the tested form may be a part): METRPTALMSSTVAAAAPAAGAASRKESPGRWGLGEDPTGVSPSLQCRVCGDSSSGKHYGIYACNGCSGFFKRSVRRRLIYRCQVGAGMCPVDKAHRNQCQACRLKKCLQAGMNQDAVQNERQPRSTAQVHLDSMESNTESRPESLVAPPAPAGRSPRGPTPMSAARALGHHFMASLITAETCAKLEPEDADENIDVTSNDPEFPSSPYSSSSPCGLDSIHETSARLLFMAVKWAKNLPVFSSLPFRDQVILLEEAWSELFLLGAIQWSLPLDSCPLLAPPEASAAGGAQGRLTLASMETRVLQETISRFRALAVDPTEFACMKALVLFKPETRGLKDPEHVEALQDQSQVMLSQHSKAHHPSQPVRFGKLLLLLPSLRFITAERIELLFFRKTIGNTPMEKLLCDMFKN
NR2E3 ag-2: inhibitors of NR2E3-RetCOR corepressor binding, primary screen, NR2E3 agonist project, biochemical, TR-FRET, GST-NR2E3, biotin-RetCOR; AID 2300, 2010; 1536-well; hit rate 0.12% among 320,000; inhibition of corepressor binding, % at 4.78 µM;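 active = percent inhibition above the cutoff of mean plus 3 SD of all tested compounds, set per screening campaign, cut at about 20% in these data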;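 also: 0% = DMSO wells and 100% = biotin wells as full block of FRET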
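Material – GST-tagged NR2E3 plus biotinylated RetCOR corepressor · Quantity – NR2E3 fusion 1.35 nM · Times – 5 h incubation at 4 °C · Medium – pH 7.5 Tris-based buffer · Technique – TR-FRET, Eu(K)-anti-GST donor, streptavidin-D2 acceptor, ex 340, em 617/671 nm · Benchmarks – high control biotin, low control 0.6% DMSO · Format – 1536-well plates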
PG9 binder: binders of HIV-1 gp120 antibody PG9, primary screen, biochemical, TR-FRET. HIV-1 gp120 / PG9 antibody interaction. TR-FRET gp120-PG9 antibody binding. inhibition, % at 6.7 µM. hit rate 0.43% among 360,000. AID 624416, 2012; in the data active = inhibition above about 8.5%
NR1D1 modulator: modulators of Rev-erb alpha DNA binding, primary screen, biochemical, FITC-DNA, fluorescence polarization, uHTS; Rev-erbα–FITC-DNA binding, 90 min; activity, % at 10 µM; hit rate 0.79% among 370,000; AID 1259318, 2017;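 active = activity above about 14%, limit read from the data; passing the limit was not always enough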;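 also: 0% = DMSO wells with 35 nM protein and 100% = DMSO wells with 750 nM protein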
MT1-MMP act inh: blockers of MT1-MMP proenzyme processing, primary screen, HT1080 RFP-PRO-GFP cells, GFP/RFP fluorescence. GFP/RFP ratio fluorescence, overnight; percent of plate control window, DMSO zero. GFP/RFP ratio change, % at 20 µM. hit rate 0.061% among 360,000. AID 651647, 2012;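 active = GFP/RFP ratio change of at least 30% with cell ATP level not reduced by more than half and red fluorescence within 50% of control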
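Assay system: HT1080 RFP-PRO-GFP cells | Dosing: 20 µM single dose, 1% DMSO | Incubation: Cells overnight before dosing, compound overnight, 37 °C, 5% CO2 | Evaluation: GFP/RFP fluorescence ratio | Control set: DMSO-only wells and HT1080 RFP-L50D-GFP cell wells as references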
SKN-1 block: suppressors of acrylamide-induced Pgst-4::GFP reporter in worms, primary screen, SKN-1 inhibitor project, whole organism, uHTS, GFP/RFP fluorescence ratio, strain VP596. inhibition, % at 21.8 µM. hit rate 0.49% among 360,000. C. elegans VP596 Pgst-4::GFP/RFP ratio, 24 h;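 active = interference check ratio from 0.5 to 1.5 plus GFP to RFP signal ratio inhibition reaching or exceeding a fixed threshold, cut at about 30% in these data, passing the limit was not always enough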
Rev-erbA confirm: modulators of Rev-erb alpha DNA binding, confirmation, biochemical, FITC-DNA, fluorescence polarization, single point | shares compounds with NR1D1 modulator | 90 min | activation, % at 25 µM | hit rate 61% among 3,000;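 active = activation at or above a set limit, or at least 3 SD above the negative control mean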;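 also: 0% = 35 nM protein with DMSO and 100% = 750 nM protein high control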
RORg DNA counter: modulation of RORgamma DNA binding, dose response, counter-screen for Rev-erb alpha modulator project, biochemical, fluorescence polarization, FITC-DNA | shares compounds with NR1D1 modulator | hit rate 8% among 910 | purified RORgamma protein-FITC-DNA binding | AID 1259320, 2017 | IC50, µM;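 active = Compounds whose fitted half-maximal concentration for disrupting protein-DNA binding is below 10 micromolar; the record names Rev-erb in its text, so the target is in doubt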
The depositor's hits bear a star; i = inactive; . = no result shown; ! = a repeat was not active.

SMILES	NR2E3 ag-1	NR2E3 ag-2	PG9 binder	NR1D1 modulator	MT1-MMP act inh	SKN-1 block	Rev-erbA confirm	RORg DNA counter
CCc1nnc(NC(=O)CSc2nc3c(cc2C#N)CCC3)s1	-135.8	-2.2	1.1	28.6*	4.7	16.0	30.9*	.
Cc1ccccc1Cn1cc(S(=O)(=O)c2ccc(C(C)C)cc2)c(=O)c2cc3c(cc21)OCO3	-25.9	3.8	0.1	40.3*	-0.3	4.2	21.3*	.
COc1ccccc1NC(=O)CSc1ncnc2c1oc1ccccc12	7.4	-2.4	2.7	0.8	4.9	2.3	.	.
O=C1NC(O)=NC1(c1ccccc1)c1ccccc1	.	.	.	-6.1	.	.	.	.
COC(=O)C1=C(CN2CCc3ccccc32)NC(=O)NC1c1cc(C)ccc1C (stereo unspecified)	8.9	0.6	-1.8	4.6	18.1	19.5	.	.
CCOCCCNc1nc2c(-c3ccccc3)nnn2c2ccccc12	-15.6	2.0	-0.8	26.5*	2.7	5.5	6.7	.
Nc1[nH]c(C(=O)c2ccccc2)c(-c2ccccc2[N+](=O)[O-])c1C(=O)NCCc1c[nH]c2ccccc12	.	.	0.9	-0.6	.	.	.	.
O=C(OCc1ccccc1)N1Cc2ccnnc2CC1c1ccccc1-c1ccc(C(F)(F)F)cc1 (stereo unspecified)	.	.	1.2	4.0	.	.	.	.
CC(C)C[C@H]1COc2ccc(Cl)cc2S(=O)(=O)N1	.	.	-1.9	-3.9	.	.	.	.
O=C(Nc1ccc2oc(-c3ccccc3F)nc2c1)c1ccc2c(c1)OCCO2	-41.4	2.3	-1.2	15.0*	1.9	16.8	12.5	.
COc1ccc(C(C)(C)C)cc1NC(=O)COC(=O)c1cc(SC)ccc1Cl	-24.5	-2.7	-2.0	-3.4	1.2	-12.1	.	.
CCCCNC(=O)c1cc2nc3c(c(C(F)(F)F)n2n1)CCc1ccccc1-3	-6.5	-0.2	-0.1	30.0*	1.2	1.6	6.9	.
Cc1cc2cc3c(cc2nc1SCc1ccccn1)OCCO3	-27.9	-3.0	-2.9	44.0*	3.0	-7.3	17.2*	.
CCn1c(-c2ccccc2)c[nH]c1=S	12.0	4.5	-0.2	11.2	0.8	-7.4	.	.
CCn1c(SCC(=O)NCc2ccco2)nc2ccccc2c1=O	-6.9	-0.9	1.2	8.2	0.9	-8.7	.	.
COc1cccc(OC)c1C(=O)Nc1ccc2c(c1)Cc1ccccc1-2	-6.9	4.0	-1.4	1.8	-2.9	3.2	.	.
O=C1c2cccc3c(N4CCCCC4)ccc(c23)C(=O)N1c1ccccn1	-1.4	1.9	-0.6	-1.2	-119.4	17.3	.	.
Brc1cc2c(cc1-c1nc3ccccc3s1)OCO2	-13.2	-2.1	1.7	27.5*	2.1	7.9	13.0	.
Cc1ccc(S(=O)(=O)c2nnn3c2nc(Nc2cccc(C)c2)c2ccccc23)cc1	1.1	-2.9	-0.1	28.5*	0.8	-0.8	14.1	.
C/C=C(/C)C(=O)O[C@@H]1[C@H](OC(=O)C=C(C)C)c2c(ccc3ccc(=O)oc23)OC1(C)C	-5.3	-0.6	3.2	-6.7	-8.0	-0.8	.	.
CCCc1cc(=O)oc2cc(OCC(=O)N3CCc4ccccc43)ccc12	-5.3	3.4	1.7	20.9*	5.8	18.5	8.5	.

Source: PubChem (several laboratories)
